Measurements as given in ChEMBL document CHEMBL3994602, “Termisoflavones A-C, Isoflavonoid Glycosides from Termite-Associated Streptomyces sp. RB1” (2016).
Activity calls are given as the source filed them. The rule behind the calls is not given here.

tested on: Cryptococcus neoformans; experiment: Antifungal activity against Cryptococcus neoformans H99 by CLSI M27-A3 broth microdilution method; format: functional; settings: var grubii H99
Procedure, shortened: (§1)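 MICs were determined by broth microdilution following CLSI standard M27-A3, with fluconazole as the positive control.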

Row | MIC [µg/mL] | Compound
1 | > 100 | O=c1c(-c2ccc(O)cc2)coc2cc(O[C@@H]3O[C@H](CO)[C@@H](O)[C@H](O)[C@H]3O)cc(O)c12 [GENISTIN]
2 | > 100 | C[C@@H]1O[C@@H](Oc2ccc3c(=O)c(-c4ccc(O)cc4)coc3c2)[C@H](O)[C@H](O)[C@H]1O
3 | > 100 | O=c1c(-c2ccc(O)cc2)coc2cc(O[C@@H]3O[C@H](CO)[C@@H](O)[C@H](O)[C@H]3O)ccc12 [DAIDZIN]

The next lines start with the compound.

Row | Compound | MIC [µg/mL]
4 | CO[C@@H]1[C@@H](O)[C@H](C)O[C@@H](Oc2ccc(-c3coc4cc(O[C@@H]5O[C@@H](C)[C@H](O)[C@@H](OC)[C@H]5O)ccc4c3=O)cc2)[C@@H]1O | > 100
5 | C[C@@H]1O[C@@H](Oc2ccc(-c3coc4cc(O[C@@H]5O[C@@H](C)[C@H](O)[C@@H](O)[C@H]5O)ccc4c3=O)cc2)[C@H](O)[C@H](O)[C@H]1O | > 100
6 | C[C@@H]1O[C@@H](Oc2cc(O)c3c(=O)c(-c4ccc(O)cc4)coc3c2)[C@H](O)[C@H](O)[C@H]1O | > 100
7 | COc1cc2c(=O)c(-c3ccc(O)cc3)coc2cc1O[C@@H]1O[C@@H](C)[C@H](O)[C@@H](O)[C@H]1O | > 100
8 | C[C@@H]1O[C@@H](Oc2ccc(-c3coc4cc(O[C@@H]5O[C@@H](C)[C@H](O)[C@@H](O)[C@H]5O)cc(O)c4c3=O)cc2)[C@H](O)[C@H](O)[C@H]1O | > 100
9 | CO[C@@H]1[C@@H](O)[C@H](C)O[C@@H](Oc2ccc(-c3coc4cc(O[C@@H]5O[C@@H](C)[C@H](O)[C@@H](OC)[C@H]5O)cc(O)c4c3=O)cc2)[C@@H]1O | > 100
10 | O=c1c(-c2ccc(O)cc2)coc2cc(O)ccc12 [DAIDZEIN] | > 100
11 | CO[C@@H]1[C@@H](O)[C@H](C)O[C@@H](Oc2ccc(-c3coc4cc(O[C@@H]5O[C@@H](C)[C@H](O)[C@@H](O)[C@H]5O)cc(O)c4c3=O)cc2)[C@@H]1O | > 100

tested on: Escherichia coli; experiment: Antibacterial activity against Escherichia coli DH10B by EUCAST method; format: functional; settings: K-12 substr. DH10B
Procedure, shortened: (§2)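 Minimal inhibitory concentrations were determined by the EUCAST method, with streptomycin sulfate as the positive control.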

Row | MIC [µg/mL] | Compound
12 | > 100 | O=c1c(-c2ccc(O)cc2)coc2cc(O[C@@H]3O[C@H](CO)[C@@H](O)[C@H](O)[C@H]3O)cc(O)c12 [GENISTIN]
13 | > 100 | C[C@@H]1O[C@@H](Oc2ccc3c(=O)c(-c4ccc(O)cc4)coc3c2)[C@H](O)[C@H](O)[C@H]1O
14 | > 100 | O=c1c(-c2ccc(O)cc2)coc2cc(O[C@@H]3O[C@H](CO)[C@@H](O)[C@H](O)[C@H]3O)ccc12 [DAIDZIN]

More lines, now with the values behind:

Row | Compound | MIC [µg/mL]
15 | CO[C@@H]1[C@@H](O)[C@H](C)O[C@@H](Oc2ccc(-c3coc4cc(O[C@@H]5O[C@@H](C)[C@H](O)[C@@H](OC)[C@H]5O)ccc4c3=O)cc2)[C@@H]1O | > 100
16 | C[C@@H]1O[C@@H](Oc2ccc(-c3coc4cc(O[C@@H]5O[C@@H](C)[C@H](O)[C@@H](O)[C@H]5O)ccc4c3=O)cc2)[C@H](O)[C@H](O)[C@H]1O | > 100
17 | C[C@@H]1O[C@@H](Oc2cc(O)c3c(=O)c(-c4ccc(O)cc4)coc3c2)[C@H](O)[C@H](O)[C@H]1O | > 100
18 | COc1cc2c(=O)c(-c3ccc(O)cc3)coc2cc1O[C@@H]1O[C@@H](C)[C@H](O)[C@@H](O)[C@H]1O | > 100
19 | C[C@@H]1O[C@@H](Oc2ccc(-c3coc4cc(O[C@@H]5O[C@@H](C)[C@H](O)[C@@H](O)[C@H]5O)cc(O)c4c3=O)cc2)[C@H](O)[C@H](O)[C@H]1O | > 100
20 | CO[C@@H]1[C@@H](O)[C@H](C)O[C@@H](Oc2ccc(-c3coc4cc(O[C@@H]5O[C@@H](C)[C@H](O)[C@@H](OC)[C@H]5O)cc(O)c4c3=O)cc2)[C@@H]1O | > 100
21 | O=c1c(-c2ccc(O)cc2)coc2cc(O)ccc12 [DAIDZEIN] | > 100
22 | CO[C@@H]1[C@@H](O)[C@H](C)O[C@@H](Oc2ccc(-c3coc4cc(O[C@@H]5O[C@@H](C)[C@H](O)[C@@H](O)[C@H]5O)cc(O)c4c3=O)cc2)[C@@H]1O | > 100

tested on: Staphylococcus aureus; experiment: Antibacterial activity against Staphylococcus aureus NCTC 8325-4 by EUCAST method; format: functional; settings: not given; procedure, shortened: as §2

Row | MIC [µg/mL] | Compound
23 | > 100 | O=c1c(-c2ccc(O)cc2)coc2cc(O[C@@H]3O[C@H](CO)[C@@H](O)[C@H](O)[C@H]3O)cc(O)c12 [GENISTIN]
24 | > 100 | C[C@@H]1O[C@@H](Oc2ccc3c(=O)c(-c4ccc(O)cc4)coc3c2)[C@H](O)[C@H](O)[C@H]1O
25 | > 100 | O=c1c(-c2ccc(O)cc2)coc2cc(O[C@@H]3O[C@H](CO)[C@@H](O)[C@H](O)[C@H]3O)ccc12 [DAIDZIN]

The remaining lines, values behind:

Row | Compound | MIC [µg/mL]
26 | CO[C@@H]1[C@@H](O)[C@H](C)O[C@@H](Oc2ccc(-c3coc4cc(O[C@@H]5O[C@@H](C)[C@H](O)[C@@H](OC)[C@H]5O)ccc4c3=O)cc2)[C@@H]1O | > 100
27 | C[C@@H]1O[C@@H](Oc2ccc(-c3coc4cc(O[C@@H]5O[C@@H](C)[C@H](O)[C@@H](O)[C@H]5O)ccc4c3=O)cc2)[C@H](O)[C@H](O)[C@H]1O | > 100
28 | C[C@@H]1O[C@@H](Oc2cc(O)c3c(=O)c(-c4ccc(O)cc4)coc3c2)[C@H](O)[C@H](O)[C@H]1O | > 100
29 | COc1cc2c(=O)c(-c3ccc(O)cc3)coc2cc1O[C@@H]1O[C@@H](C)[C@H](O)[C@@H](O)[C@H]1O | > 100
30 | C[C@@H]1O[C@@H](Oc2ccc(-c3coc4cc(O[C@@H]5O[C@@H](C)[C@H](O)[C@@H](O)[C@H]5O)cc(O)c4c3=O)cc2)[C@H](O)[C@H](O)[C@H]1O | > 100
31 | CO[C@@H]1[C@@H](O)[C@H](C)O[C@@H](Oc2ccc(-c3coc4cc(O[C@@H]5O[C@@H](C)[C@H](O)[C@@H](OC)[C@H]5O)cc(O)c4c3=O)cc2)[C@@H]1O | > 100
32 | O=c1c(-c2ccc(O)cc2)coc2cc(O)ccc12 [DAIDZEIN] | > 100
33 | CO[C@@H]1[C@@H](O)[C@H](C)O[C@@H](Oc2ccc(-c3coc4cc(O[C@@H]5O[C@@H](C)[C@H](O)[C@@H](O)[C@H]5O)cc(O)c4c3=O)cc2)[C@@H]1O | > 100

tested on: Candida albicans; experiment: Antifungal activity against Candida albicans SC5314 by CLSI M27-A3 broth microdilution method; format: functional; settings: not given; procedure, shortened: as §1

Row | MIC [µg/mL] | Compound
34 | > 100 | O=c1c(-c2ccc(O)cc2)coc2cc(O[C@@H]3O[C@H](CO)[C@@H](O)[C@H](O)[C@H]3O)cc(O)c12 [GENISTIN]
35 | > 100 | C[C@@H]1O[C@@H](Oc2ccc3c(=O)c(-c4ccc(O)cc4)coc3c2)[C@H](O)[C@H](O)[C@H]1O
36 | > 100 | O=c1c(-c2ccc(O)cc2)coc2cc(O[C@@H]3O[C@H](CO)[C@@H](O)[C@H](O)[C@H]3O)ccc12 [DAIDZIN]

More lines, now with the values behind:

Row | Compound | MIC [µg/mL]
37 | CO[C@@H]1[C@@H](O)[C@H](C)O[C@@H](Oc2ccc(-c3coc4cc(O[C@@H]5O[C@@H](C)[C@H](O)[C@@H](OC)[C@H]5O)ccc4c3=O)cc2)[C@@H]1O | > 100
38 | C[C@@H]1O[C@@H](Oc2ccc(-c3coc4cc(O[C@@H]5O[C@@H](C)[C@H](O)[C@@H](O)[C@H]5O)ccc4c3=O)cc2)[C@H](O)[C@H](O)[C@H]1O | > 100
39 | C[C@@H]1O[C@@H](Oc2cc(O)c3c(=O)c(-c4ccc(O)cc4)coc3c2)[C@H](O)[C@H](O)[C@H]1O | > 100
40 | COc1cc2c(=O)c(-c3ccc(O)cc3)coc2cc1O[C@@H]1O[C@@H](C)[C@H](O)[C@@H](O)[C@H]1O | > 100
41 | C[C@@H]1O[C@@H](Oc2ccc(-c3coc4cc(O[C@@H]5O[C@@H](C)[C@H](O)[C@@H](O)[C@H]5O)cc(O)c4c3=O)cc2)[C@H](O)[C@H](O)[C@H]1O | > 100
42 | CO[C@@H]1[C@@H](O)[C@H](C)O[C@@H](Oc2ccc(-c3coc4cc(O[C@@H]5O[C@@H](C)[C@H](O)[C@@H](OC)[C@H]5O)cc(O)c4c3=O)cc2)[C@@H]1O | > 100
43 | O=c1c(-c2ccc(O)cc2)coc2cc(O)ccc12 [DAIDZEIN] | > 100
44 | CO[C@@H]1[C@@H](O)[C@H](C)O[C@@H](Oc2ccc(-c3coc4cc(O[C@@H]5O[C@@H](C)[C@H](O)[C@@H](O)[C@H]5O)cc(O)c4c3=O)cc2)[C@@H]1O | > 100

tested on: LLC-PK1; experiment: Renoprotective activity in pig LLC-PK1 cells assessed as inhibition of cisplatin-induced damage by measuring cell viability up to 100 uM preincubated for 24 hrs followed by addition of Ez-Cytox reagent and measured after 2 hrs relative to control; format: functional, Sus scrofa; settings: not given
Procedure, shortened: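 LLC-PK1 pig kidney epithelial cells were cultured in DMEM with 10% FBS, 1% penicillin/streptomycin and 4 mM L-glutamine at 37 °C, 5% CO2. Cells were seeded at 1 × 10^4 per well and allowed to adhere for 2 h. Test sample and/or 25 μM cisplatin were added and incubated for 24 h. Medium was replaced with serum-free medium plus Ez-Cytox for 2 h at 37 °C, then absorbance was read at 450 nm. N-acetyl cysteine was the positive control.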

Row | Compound | Activity [%]
45 | C[C@@H]1O[C@@H](Oc2ccc3c(=O)c(-c4ccc(O)cc4)coc3c2)[C@H](O)[C@H](O)[C@H]1O | >80
46 | O=c1c(-c2ccc(O)cc2)coc2cc(O[C@@H]3O[C@H](CO)[C@@H](O)[C@H](O)[C@H]3O)ccc12 [DAIDZIN] | >80

same assay, conditions: Sus scrofa

Row | Compound | Activity
47 | CO[C@@H]1[C@@H](O)[C@H](C)O[C@@H](Oc2ccc(-c3coc4cc(O[C@@H]5O[C@@H](C)[C@H](O)[C@@H](OC)[C@H]5O)ccc4c3=O)cc2)[C@@H]1O | Active
48 | C[C@@H]1O[C@@H](Oc2ccc(-c3coc4cc(O[C@@H]5O[C@@H](C)[C@H](O)[C@@H](O)[C@H]5O)ccc4c3=O)cc2)[C@H](O)[C@H](O)[C@H]1O | Active
49 | C[C@@H]1O[C@@H](Oc2cc(O)c3c(=O)c(-c4ccc(O)cc4)coc3c2)[C@H](O)[C@H](O)[C@H]1O | Active
50 | O=c1c(-c2ccc(O)cc2)coc2cc(O[C@@H]3O[C@H](CO)[C@@H](O)[C@H](O)[C@H]3O)cc(O)c12 [GENISTIN] | Active
51 | C[C@@H]1O[C@@H](Oc2ccc(-c3coc4cc(O[C@@H]5O[C@@H](C)[C@H](O)[C@@H](O)[C@H]5O)cc(O)c4c3=O)cc2)[C@H](O)[C@H](O)[C@H]1O | Active
52 | CO[C@@H]1[C@@H](O)[C@H](C)O[C@@H](Oc2ccc(-c3coc4cc(O[C@@H]5O[C@@H](C)[C@H](O)[C@@H](OC)[C@H]5O)cc(O)c4c3=O)cc2)[C@@H]1O | Active
53 | O=c1c(-c2ccc(O)cc2)coc2cc(O)ccc12 [DAIDZEIN] | Active
